These results are taken from ChEMBL document CHEMBL1124806, “Synthesis of quaternary amine ether lipids and evaluation of neoplastic cell growth inhibitory properties” (J Med Chem, 1990).

The target in one assay is Protein kinase C (PKC). As to the kind of experiment: Inhibition of Protein Kinase C (PKC) isolated from HL-60 human promyelocytic leukemia cells. It counts as cell-free.
Conditions: not given
In a few lines: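 Partially purified PKC from HL-60 cells, pH 7.5, in 25 mM Tris, 10 mM MgCl2, 0.1 mM CaCl2, 40 μg/mL histone, 20 μg/mL phosphatidylserine, 2.5 μM OAG, and 10 μM ATP with [γ-32P]ATP. Analogue in ethanol is added before the enzyme starts the reaction, with a 0.1% ethanol control. The reaction runs 20 min at 30 °C and is stopped with BSA and ice-cold 25% TCA. Filter-bound 32P-histone is counted; duplicates.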
In turn, `CCCCCCCCCCCCCCCCCCSCC(C[N+](C)(C)CCCO)OC.[I-]` (stereo unspecified) returned an IC50 of 5000 nM. On the same count and under the same terms, then `CCCCCCCCCCCCCCCCOCC(C[N+](C)(C)C)OC.[Br-]` (stereo unspecified), with above 40000 nM. On the same count and under the same terms, then `CCCCCCCCCCCCCCCCSCC(C[N+](C)(C)C)OC.[Br-]` (stereo unspecified), with 25000 nM; and `CCCCCCCCCCCCCCCCOCC(COCC[N+](C)(C)C)OC.[Br-]` (stereo unspecified), with 31000 nM.

Compound `CCCCCCCCCCCCCCCCOCCC[N+](C)(C)C.[Br-]` registered an IC50 above 40000 nM.

Compound `CCCCCCCCCCCCCCCCCC1OCC(C[N+](C)(C)CCCO)O1.[Br-]` (stereo unspecified) showed an IC50 of 13000 nM. Regarding `CCCCCCCCCCCCCCCCOCCC[n+]1ccccc1.[Br-]`, the IC50 was above 40000 nM.

In turn, `CCCCCCCCCCCCCCCCOCC(COCCCC[N+](C)(C)C)OCC.[Br-]` (stereo unspecified) showed an IC50 above 40000 nM. The same measure, in the same setting: then `CCCCCCCCCCCCCCCCOCC(COCCCCCC[N+](C)(C)C)OC.[Br-]` (stereo unspecified), with above 40000 nM. Same read-out and setting: then `CCCCCCCCCCCCCCCCOCC(COCCCC[N+](C)(C)C)OC.[Br-]` (stereo unspecified), with above 40000 nM. Still for that read-out and setting: then `CCCCCCCCCCCCCCCCCCOCC(COP(=O)([O-])OCC[N+](C)(C)C)OC` (stereo unspecified) [EDELFOSINE], with 12000 nM.

Another assay concerns HL-60. As to the kind of experiment: Inhibition of neoplastic cell proliferation with the HL-60 human promyelocytic leukemia cells. It is filed as functional. The following applies: read-out: ID50 (the source's name). The method in brief: (§1)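 HL-60 cells are kept in RPMI 1640 with 10% FBS and 2 mM glutamine under 5% CO2. They are seeded at 5 × 10^5 cells/mL with a range of lipid concentrations, diluted into medium from 1 mg/mL ethanol stocks. After 48 h, viable cells are counted by hemocytometer with trypan blue. ID50 values are averaged, and SD is taken from the averaged ID50s.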
Turning to `CCCCCCCCCCCCCCCCSCC(C[N+](C)(C)CCO)OC` (stereo unspecified), the IC50 stood at 4660 nM. Same read-out and setting: then `CCCCCCCCCCCCCCCCSCC(C[N+](C)(C)CCO)OCC` (stereo unspecified), with 3720 nM; and `CCCCCCCCCCCCCCCCSCC(C[N+](C)(C)CCCO)OCC` (stereo unspecified), with 2950 nM.

The next assay concerns HL-60. As to the kind of experiment: Inhibition of neoplastic cell proliferation in the HL-60 human promyelocytic leukemia cells. It counts as functional. The following applies: read-out: ID50 (the source's name). The method in brief: as §1
As for `CCCCCCCCCCCCCCCCOCC(C[n+]1ccccc1)OCC` (stereo unspecified), the IC50 was 1010 nM. As to `CCCCCCCCCCCCCCCCCCSCC(C[N+](C)(C)CCCO)OC.[I-]` (stereo unspecified), the IC50 came out at 3350 nM. For the compound `CCCCCCCCCCCCCCCCOCC(C[N+](C)(C)C)OC.[Br-]` (stereo unspecified), the IC50 came to 1590 nM. Still for that read-out and setting: then `CCCCCCCCCCCCCCCCSCC(C[N+](C)(C)C)OC.[Br-]` (stereo unspecified), with 2200 nM.

In the case of `CCCCCCCCCCCCCCCCOCC(COCC[N+](C)(C)C)OC.[Br-]` (stereo unspecified), the IC50 is 1850 nM. On the same count and under the same terms, then `CCCCCCCCCCCCCCCCOCCCOCCCC[N+](C)(C)C`, with 1560 nM; and `CCCCCCCCCCCCCCCCOCCC[N+](C)(C)C.[Br-]`, with 1610 nM. With `CCCCCCCCCCCCCCCCCCOCC(COCCCC[N+](C)(C)C)OCC` (stereo unspecified), the IC50 turned out to be 1260 nM. Same read-out and setting: then `CCCCCCCCCCCCCCCCCC1OCC(COCCCC[N+](C)(C)C)O1` (stereo unspecified), with 2820 nM; and `CCCCCCCCCCCCCCCCOCC(C[N+](CC)(CC)CC)OCC` (stereo unspecified), with 680 nM. Still for that read-out and setting: then `CCCCCCCCCCCCCCCCCC1OCC(C[N+](C)(C)CCCO)O1.[Br-]` (stereo unspecified), with 6470 nM; and `CCCCCCCCCCCCCCCCOCCC[n+]1ccccc1.[Br-]`, with 820 nM. Still for that read-out and setting: then `CCCCCCCCCCCCCCCCOCC(C[N+]1(C)CCC(O)CC1)OCC` (stereo unspecified), with 2720 nM; and `CCCCCCCCCCCCCCCCOCC(COCCCC[N+](C)(C)C)OCC.[Br-]` (stereo unspecified), with 1860 nM; and `CCCCCCCCCCCCCCCCSCC(COCCCC[N+](C)(C)C)OCC` (stereo unspecified), with 1830 nM. In the case of `CCCCCCCCCCCCCCCCOCC(COCCCCCC[N+](C)(C)C)OC.[Br-]` (stereo unspecified), the IC50 is 1750 nM.

With `CCCCCCCCCCCCCCCCOCC(COCCCC[N+](C)(C)C)OC.[Br-]` (stereo unspecified), the IC50 came to 2300 nM. Still for that read-out and setting: then `CCCCCCCCCCCCCCCCOCC(COCCCCCCCCCC[N+](C)(C)C)OC` (stereo unspecified), with 3790 nM; and `CCCCCCCCCCCCCCCCOCC(COCCC[N+](C)(C)C)OC` (stereo unspecified), with 1200 nM. On the same count and under the same terms, then `CC1(C)OCC(C[N+](C)(C)CCO)O1` (stereo unspecified), with above 10000 nM.

With `CCCCCCCCCCCCCCCCOCC(COCCCC[n+]1ccccc1)OCC` (stereo unspecified), the IC50 stood at 780 nM. The same measure, in the same setting: then `CCCCCCCCCCCCCCCCCCOCC(COP(=O)([O-])OCC[N+](C)(C)C)OC` (stereo unspecified) [EDELFOSINE], with 2010 nM.
